This is a sample that favours compounds with a hit; in the whole collection about 5.2% have one here.
M1 antag: antagonists of rat M1 muscarinic receptor | B-score at 10 µM | CHO-M1 cells, Fluo-4 calcium, ACh EC80 antagonist mode; stronger effect = lower value | 64,000 compounds, 3.4% hits | Muscarinic acetylcholine receptor M1 (Rattus norvegicus), P08482;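 active = calcium fluorescence response, raw or row-and-column corrected B-score, differing from the plate sample mean either way at a set confidence level, mostly lower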
Target sequence (P08482 whole entry, looked up): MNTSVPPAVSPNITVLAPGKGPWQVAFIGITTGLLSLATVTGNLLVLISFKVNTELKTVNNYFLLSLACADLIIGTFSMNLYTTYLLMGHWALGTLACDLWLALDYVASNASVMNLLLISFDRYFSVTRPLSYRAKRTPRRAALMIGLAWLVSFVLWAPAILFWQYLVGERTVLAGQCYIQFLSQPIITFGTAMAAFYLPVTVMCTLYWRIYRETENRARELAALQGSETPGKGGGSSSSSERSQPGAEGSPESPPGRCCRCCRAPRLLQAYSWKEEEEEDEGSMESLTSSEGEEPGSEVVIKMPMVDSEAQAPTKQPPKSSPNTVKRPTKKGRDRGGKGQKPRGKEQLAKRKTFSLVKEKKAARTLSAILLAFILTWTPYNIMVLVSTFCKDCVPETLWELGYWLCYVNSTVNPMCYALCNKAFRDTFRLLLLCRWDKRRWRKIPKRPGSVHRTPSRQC
M1 ag: M1 muscarinic receptor agonists, primary screen, CHO-M1 cells, Fluo-4 calcium, agonist mode | Muscarinic acetylcholine receptor M1 | Fluo-4 calcium fluorescence; stronger effect = higher value | B-score at 10 µM | 64,000 compounds, 3% hits | AID 626, 2007;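 active = fluorescence rise, raw or as B-score row- and column-corrected plate score, outside the 99.7% band of its plate's samples, either direction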
WNV protease inh: inhibitors of WNV NS2B-NS3 protease, primary screen, biochemical, fluorogenic substrate; 65,000 compounds, 0.18% hits; AID 577, 2007; fluorogenic substrate Ex360/Em465; stronger effect = lower value; z-score (concentration not given with the values); Genome polyprotein (West Nile virus), P06935; in the data active = z-score below about -3
tolC growth inh: growth inhibitors of E. coli tolC mutant, primary screen, strain BW25113 ΔtolC::kan, 384-well; OD615; growth inhibition, % at 10 µM (by protocol); AID 573, 2007; 65,000 compounds, 2.2% hits;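 active = growth inhibition at or above a cutoff equal to the mean over every tested compound plus 3 SD, cut at about 60% in these data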;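 note: growth measured after 20 h incubation at 37 °C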
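Material: E. coli BW25113 ΔtolC::kan, tolC deletion mutant strain. Measure: percent growth inhibition. Schedule: 37 °C, 20 h exposure. Doses: single-point testing at 10 µM. Signal: A615 absorbance measurement. Buffer or medium: kanamycin-containing LB broth (50 µg/mL).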
E coli WT exp: growth inhibitors of wild-type E. coli, primary screen, strain BW25113, expanded library, OD600. OD600 absorbance. growth inhibition, % at 100 µM. 98,000 compounds, 0.15% hits;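 active = growth inhibition above about 50% at one test dose, limit read from the data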;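 note: growth measured after 20 h incubation at 37 °C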
AP complement: alternative complement pathway inhibitors, primary screen, biochemical, ELISA, human serum, orthogonally pooled compounds | inhibition, % at 5 µM | 62,000 compounds, 0.08% hits | AID 1235, 2008 | LPS-coated ELISA, C3 deposition; tested in compound mixtures;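 active = inhibition above 30% in each of the two pooled mixtures holding the compound, so the lower value exceeds 30%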;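 note: 0% = serum in Mg-EGTA without compound and 100% = EDTA serum blank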
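Assay system: Human serum alternative complement pathway, C3 deposition on LPS-coated wells | Incubation: 1 h serum-compound exposure at 37 °C | Doses: 5 µM per compound in ten-compound mixtures | Read-out: Percent inhibition | Technique: ELISA with HRP anti-human C3 antibody, TMB substrate, absorbance 450 nm | Replication: Two pool placements per compound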
* marks the source's active call; other numbers are inactive results; / = no result shown.

SMILES | M1 antag | M1 ag | WNV protease inh | tolC growth inh | E coli WT exp | AP complement
CCCCCNCc1cccc(Br)c1 | / | / | / | / | 7.0 | /
C=CCc1cccc2cc(C(=O)N3CCN(C(=O)c4ccco4)CC3)c(=O)oc12 | -0.758 | 0.828 | 0.04 | -1.2 | 0.0 | 14.6
Cc1ccc(O)c(-c2cc3ccccc3[nH]2)c1 | 0.463 | 0.165 | -1.05 | 100.0* | 45.0 | 10.1
CC(C)n1c(C(=O)OCC(=O)NCc2ccc3c(c2)OCO3)cc2occc21 | -0.00442 | 0.259 | 0.65 | 63.8* | 4.0 | 0.0
CC(=O)Nc1nc2ccccc2n1Cc1ccccc1C | 0.00389 | 0.141 | -0.54 | 98.1* | 4.0 | 16.1
CCN(CCCNC(=O)c1[nH]c(C)c(C(C)=O)c1C)c1cccc(C)c1 | -0.124 | -0.823 | 0.6 | 98.5* | -4.0 | 12.7
COC(=O)c1ccccc1NC(=O)c1cc(-c2ccc(OC)c(OC)c2)on1 | -0.046 | -0.429 | -0.00552 | 0.5 | / | 0.1
COc1cccc(C2(O)CCN(C(=O)Cc3cccnc3)CC2)c1 | / | / | / | / | 1.0 | /
Cc1onc(-c2c(F)cccc2Cl)c1C(=O)Nc1nc2c(s1)CCCC2 | 0.0138 | -0.269 | -0.46 | 63.0* | -16.0 | 7.7
CCC(=O)Nc1cc(-c2nn(C)c(=O)c3ccccc23)ccc1N1CCOCC1 | / | / | / | / | -4.0 | /
NC(=O)c1cnn2c(C(F)(F)F)cc(-c3ccc(F)cc3)nc12 | 0.17 | 0.263 | -1.01 | -4.7 | 6.0 | -12.0
CCN1CCN(c2ncc(C(=O)N3CCN(c4ccccc4OC)CC3)c3ccccc23)CC1 | -10.1* | -1.02 | -0.52 | -10.2 | / | 6.2
Cc1ccc(-c2nc3ccc(NS(=O)(=O)c4ccccc4)cc3[nH]2)o1 | / | / | / | / | -5.0 | /
CCN1CCN(c2nc(C)c3c(n2)CCCC3=O)CC1 | / | / | / | / | 2.0 | /
CCCCCC(=O)N/N=C/c1ccc([N+](=O)[O-])o1 | / | / | / | / | 60.0* | /
Cn1cc(CC(=O)Nc2cccc(C#N)c2)c2ccccc21 | 0.151 | -0.413 | -0.52 | 23.5 | 0.0 | 12.2
Cc1cc(C)n(-c2nc3ccccc3nc2N2CCC(C)CC2)n1 | / | / | / | / | 8.0 | /
Cc1cccc(Cn2c(=O)c3c(nc4n3CCCN4Cc3ccccc3)n(C)c2=O)c1 | -0.0777 | -0.46 | -0.83 | 73.7* | -4.0 | 0.5
COc1ccc(C(=O)Cn2c(C(=O)/C=C/c3ccccc3)nc3ccccc32)cc1 | / | / | / | / | -6.0 | /
CC(C)(C)c1csc(NC(=O)c2ccc(Cl)s2)n1 | -0.421 | 0.459 | -1.11 | 100.0* | -7.0 | /
CC1CC(C)CN(c2ncnc3c2cnn3Cc2ccc(Cl)cc2)C1 (stereo not given) | 0.492 | -1.14 | 1.81 | 80.9* | -22.0 | 9.6
O=C(CSc1nnc(Cc2cccs2)n1Cc1ccco1)Nc1ccc(Br)cc1 | 0.892 | 0.116 | -1.04 | 100.0* | -9.0 | -1.1
Cc1ccc(S(=O)(=O)Nc2nc(C)c(NC(=O)Nc3ccc(Cl)cc3Cl)s2)cc1 | / | / | / | / | -2.0 | /
Cn1cc(S(=O)(=O)CC(=O)Nc2ccc3c(c2)OCCO3)c2ccccc21 | -1.26 | -0.918 | / | 4.0 | / | 11.6
Cc1nnc(SCCn2c(N3CCN(c4ccccc4)CC3)nc3c2c(=O)n(C)c(=O)n3C)s1 | -0.437 | -1.03 | -1.27 | -9.9 | / | 29.4
COC(=O)C1=C(C)NC2=C(C(=O)C(C(=O)OC)C(c3ccc(OC)cc3)C2)C1c1ccccn1 (stereo not given) | / | / | / | / | 5.0 | /
COc1cccc(-c2cc(C(=O)N3CCN(C(c4ccccc4)c4ccccc4)CC3)no2)c1 | 0.673 | -0.943 | -1.59 | -3.7 | -14.0 | 5.3
Cc1nc(N2CCN(S(=O)(=O)c3cccc4nonc34)CC2)c2c3c(sc2n1)CCCC3 | 0.0556 | 0.948 | -0.03 | 49.5 | -14.0 | -14.3
N#Cc1c2c(c(N3CCN(c4ccccn4)CC3)n3c1nc1ccccc13)CCC2 | 1.1 | -0.9 | / | 3.4 | / | -6.8
CCCCNC(=O)c1onc(CSc2ccc(C(C)C)cc2)c1C(=O)O | / | / | / | / | -9.0 | /

Screening data: PubChem BioAssay, several laboratories
